# Bioassay records (PubChem BioAssay)
# PAFAH2 inh: PAFAH2 (human) inhibition. actives 0.99% (n = 340,000). recombinant PAFAH2, FP-rhodamine activity probe, fluorescence polarization. Q99487. inhibition, % at 3.39 µM;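 active = inhibition above the mean over all tested compounds plus 3 SD, cut at about 30% in these data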;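 note: inhibitors block probe labeling of enzyme so polarization drops; 0% = enzyme with DMSO and 100% = wells lacking PAFAH2 protein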
# PAFAH1B2 FP inh: PAFAH1B2 (human) inhibition. P68402. recombinant PAFAH1B2, FP-rhodamine activity probe, fluorescence polarization. inhibition, % at 3.39 µM. actives 1.2% (n = 340,000). AID 492953;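 active = inhibition above the mean of all tested compounds plus 3 SD, cut at about 24% in these data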;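 note: 0% = enzyme with DMSO and 100% = wells lacking PAFAH1B2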
# Target sequence (P68402 whole entry, looked up): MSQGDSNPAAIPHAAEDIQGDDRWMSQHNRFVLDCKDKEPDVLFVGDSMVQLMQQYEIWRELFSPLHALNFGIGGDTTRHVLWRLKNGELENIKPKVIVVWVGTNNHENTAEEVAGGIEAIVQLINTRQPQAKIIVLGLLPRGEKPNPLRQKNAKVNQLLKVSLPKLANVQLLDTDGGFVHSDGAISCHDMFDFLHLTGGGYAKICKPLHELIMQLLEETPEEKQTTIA
# Apaf1 inhib: blocks human Apaf-1 apoptosome activity; reconstituted apoptosome caspase-3 activity, DEVD-Rh110 fluorescence; O14727; inhibition, % at 20 µM; AID 489030; actives 0.71% (n = 330,000); active = inhibition of at least 40% at 20 µM;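 note: plate controls were DMSO wells for no effect and DEVD-CHO caspase inhibitor wells for full effect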
#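 detection = Rh110 fluorescence intensity | test system = biochemical Apaf-1 apoptosome reconstitution | also added = cytochrome c and DEVD-Rh110 substrate | schedule = 30 min plus 50 min, RT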
# PAFAH1B3 FP inh: blocks human PAF acetylhydrolase 1B catalytic subunit 3 | Q15102 | recombinant PAFAH1B3, FP-rhodamine probe, fluorescence polarization | inhibition, % at 3.39 µM | actives 0.28% (n = 340,000);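 active = inhibition above the screen-wide average of all tested compounds plus 3 SD, cut at about 25% in these data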;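 note: 0% = enzyme with DMSO only and 100% = wells lacking PAFAH1B3 protein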
# Target sequence (Q15102 whole entry, looked up): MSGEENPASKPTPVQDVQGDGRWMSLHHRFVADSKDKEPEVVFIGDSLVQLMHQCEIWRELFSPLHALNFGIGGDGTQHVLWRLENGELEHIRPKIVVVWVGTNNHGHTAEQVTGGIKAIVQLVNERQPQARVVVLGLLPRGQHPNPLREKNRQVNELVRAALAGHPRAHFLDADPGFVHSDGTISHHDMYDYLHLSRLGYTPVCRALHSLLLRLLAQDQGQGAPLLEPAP
# TDP2 absorb: TDP2 (human) inhibition, absorbance primary screen | O95551 | recombinant TDP2, T5PNP hydrolysis, p-nitrophenol absorbance 415 nm | inhibition, % at 12.8 µM | actives 0.34% (n = 370,000) | AID 720702;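 active = inhibition above the mean of all tested compounds plus 3 SD, set per campaign, cut at about 25% in these data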;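 note: 0% = DMSO with enzyme and 100% = buffer with substrate but no TDP2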
#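 System – recombinant human TDP2 · Amount – 120 nM TDP2 per well · Buffer or medium – Mg2+-containing Tris-HCl buffer, pH 7.5 · Reagent – T5PNP substrate, 5 mM · Dosing – 12.8 µM single point, 1% DMSO · Incubation – 2 h at 37 °C · Measured by – epi absorbance · Read-out basis – percent inhibition · Benchmarks – high control without enzyme, low control DMSO plus TDP2 · Repeats – singlicate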
# PAFAH2 confirm: confirmation of human PAFAH2 inhibitors; shares compounds with PAFAH2 inh; recombinant PAFAH2, FP-rhodamine activity probe, fluorescence polarization; actives 65% (n = 2,300); inhibition, % at 3.39 µM;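 active = mean inhibition over three repeats above a set limit taken from the earlier primary screen, cut at about 30% in these data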;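 note: inhibitor blocks binding of rhodamine activity probe so polarization falls; 0% = enzyme with DMSO and 100% = wells lacking PAFAH2 protein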
# The depositor's hits bear a star; x = no result shown. Compounds with a hit are over-represented: about 2.3% of the library has one in this group of screens.
SMILES,PAFAH2 inh,PAFAH1B2 FP inh,Apaf1 inhib,PAFAH1B3 FP inh,TDP2 absorb,PAFAH2 confirm
CN(C(=O)Nc1ccccc1)C1CCS(=O)(=O)C1 (stereo unspecified),-4.7,-1.4,-9.2,2.1,-1.5,x
Cn1c(SCC(=O)Nc2nccs2)nnc1-c1ccc(S(=O)(=O)N2CCCC2)cc1,1.0,6.2,-3.3,4.2,-0.7,x
COC(=O)c1cc2c(c3c4ccccc4n(S(C)(=O)=O)c13)C(=O)N(Cc1ccccc1)C2,x,x,x,x,-0.9,x
Cc1cccc(C(=O)OCC(=O)NC23CC4CC(CC(C4)C2)C3)c1O,59.1*,11.2,8.9,-3.7,1.2,46.1*
O=C(COC(=O)CCCN1C(=O)c2cccc3cccc(c23)C1=O)Nc1cccc(C(F)(F)F)c1,35.5*,-10.6,19.7,-8.6,-4.4,32.8*
O=C1Nc2ccc(F)cc2C12Nc1ccccc1-c1nnc(SCc3ccccc3F)nc1O2 (stereo unspecified),35.1*,8.9,1.8,5.7,3.7,15.0
O=C(COC(=O)c1ccco1)Nc1ccc(Br)cc1,77.2*,3.7,-6.1,6.1,-6.0,68.9*
CCN(CC(=O)Nc1ccccc1C(F)(F)F)C(=O)c1ccccc1Sc1ccccc1C#N,5.4,3.1,14.9,3.6,-3.5,x
Cc1occc1-c1nnc(SCC(=O)Nc2ccccn2)n1-c1ccccc1,x,x,x,x,7.5,x
O=C(COC(=O)c1ccccc1C(=O)c1ccc(Cl)c([N+](=O)[O-])c1)NC1CCCCCC1,61.9*,4.7,10.5,2.2,14.6,46.8*
COc1ccc2oc(C(=O)OCC(=O)NC3CC3)c(C)c2c1,17.8,2.7,1.0,-1.1,7.6,x
O=C(O)c1ccc(Cl)c(S(=O)(=O)N(Cc2ccccc2)c2ccccc2)c1,12.7,22.4,9.3,-5.5,20.0,x
NS(=O)(=O)c1cccc(NC(=O)COC(=O)c2ccccc2C(=O)c2ccccc2)c1,53.7*,-3.0,-2.6,-3.6,6.4,51.3*
COC(=O)[C@H](Cc1ccccc1)N1CC(N2CCCC2)CS1(=O)=O (stereo partly specified),x,x,x,x,5.0,x
COc1cccc(NC(=O)COC(=O)c2ccc(F)cc2F)c1,72.7*,3.7,10.7,2.4,5.9,60.6*
O=C(COC(=O)c1ccc(OC(F)F)cc1)NCc1cccs1,55.7*,3.8,0.8,7.2,-12.1,28.9
CCOC(=O)c1cc(C#N)c(SCC(N)=O)[nH]c1=O,9.2,4.8,6.4,19.0,12.9,x
COC(=O)c1c(NC(=O)c2cccc(S(=O)(=O)N3CCN(C)CC3)c2)sc(C)c1C,29.7*,1.1,29.8,-1.7,-5.1,15.6
Cc1nc2cc(C(=O)OCC(=O)NC3CCS(=O)(=O)C3)ccc2n1-c1ccccc1 (stereo unspecified),-4.7,4.2,-4.2,2.4,-11.8,x
O=C(NC1CCCCN(Cc2cccc(Cl)c2)C1=O)c1cccc([N+](=O)[O-])c1 (stereo unspecified),x,x,x,x,8.0,x
O=C(COC(=O)c1ccco1)Nc1ccc2[nH]c(=O)[nH]c2c1,-1.7,-4.1,-23.8,5.5,-5.7,x
O=C(COC(=O)CNC(=O)c1ccc2c(c1)OCO2)Nc1ncc(Cl)cc1Cl,3.4,-2.0,-1.5,8.6,18.8,x
CN(Cc1ccccc1Cl)C(=O)CN1C(=O)C2(OCCCO2)c2ccccc21,x,x,x,x,9.8,x
O=C(COC(=O)C1CC2C=CC1C2)Nc1cccc(S(=O)(=O)N2CCCCCC2)c1 (stereo unspecified),35.7*,3.1,21.0,12.3,3.2,24.0
C#CCOCCOCCOCCNc1nc(N2CCN(C(=O)[C@H]([C@@H](C)CC)n3cc(CCCN=C(N)N)nn3)CC2)nc(N2CCN(C(=O)[C@H]([C@@H](C)CC)n3cc(CCC(=O)O)nn3)CC2)n1,0.3,1.2,x,1.7,0.7,x
SMILES,PAFAH2 inh,PAFAH1B2 FP inh,Apaf1 inhib,PAFAH1B3 FP inh,TDP2 absorb,PAFAH2 confirm
CC(=O)c1c(C)[nH]c(C(=O)OCC(=O)Nc2cccc(S(=O)(=O)N(C)C)c2)c1C,30.6*,10.6,13.2,9.4,0.7,31.2*
CCc1ccc(/C=C/C(=O)NC2=NCCS2)cc1,x,x,x,x,-4.5,x
COc1cc(NC(=O)NC2CCCCN(Cc3cccc(Cl)c3)C2=O)cc(OC)c1 (stereo unspecified),x,x,x,x,3.1,x
CN(C)CCCNC(=O)c1c(N)[nH]c(C(=O)c2ccc(Br)cc2)c1-c1ccc(Br)cc1,x,x,x,x,4.3,x
Cc1cc(C(=O)OCC(=O)NCc2ccccc2Cl)c(C)o1,50.8*,2.5,1.0,0.4,-5.0,50.2*
CCCNC(=O)c1ccc2c(c1)nc(C)n2-c1cccc(Cl)c1,-3.8,5.8,2.1,10.0,-10.4,x
C=CCNC(=O)c1onc(CSc2ccccc2C)c1C(=O)O,35.8*,1.7,-1.7,2.3,8.6,25.7
Cn1c(CC(=O)Nc2ccccc2Cl)nnc1SCC(=O)Nc1nncs1,1.4,-0.1,4.5,6.2,2.5,x
Cc1ccc(C(=O)OCC(=O)Nc2ccccc2)cc1NC(=O)c1ccco1,81.5*,-7.3,-6.3,1.3,10.7,81.2*
CN(C)S(=O)(=O)c1ccc(Cl)c(NC(=O)COC(=O)c2ccc3c(c2)NC(=O)CS3)c1,48.1*,1.2,8.7,0.8,9.5,40.1*
Cc1ccc(C=Nn2c(-c3n[nH]c4c3CCC4)n[nH]c2=S)o1,x,x,x,x,1.1,x
O=C(COC(=O)/C=C/c1ccc([N+](=O)[O-])cc1)Nc1ccc(F)cc1,16.9,-3.4,14.6,3.3,-7.7,x
Cc1cc(C(=O)OCC(=O)NC2CCC(C)CC2)c(C)o1 (stereo unspecified),71.5*,3.5,5.0,4.3,-5.0,68.9*
c1nc(NCC2CCOC2)c2cc(-c3ccc4c(c3)OCO4)ccc2n1 (stereo unspecified),x,x,x,x,-1.0,x
Nc1ccc(C(=O)OCC(=O)NC2CC2)cc1[N+](=O)[O-],59.3*,6.2,-14.1,1.6,3.5,47.8*
Cc1ccccc1S(=O)(=O)/N=C(/Nc1nc2ccccc2s1)c1ccccc1,36.3*,-1.4,5.2,4.4,11.6,30.5*
O=C(NCCN1CCC(n2c(=O)[nH]c3cc(Cl)ccc32)CC1)c1ccc(F)cc1,x,x,x,x,0.6,x
COc1cccc(CNc2ccc(Br)cn2)c1O,75.2*,3.6,1.5,1.8,-9.1,4.1
Cc1ccc(C(=O)OCC(=O)NCc2cccs2)s1,65.1*,1.9,1.9,0.7,11.7,56.7*
COc1cc(O)c(C(CC(=O)N2CCC(C)CC2)c2ccc3c(c2)OCO3)c(OC)c1 (stereo unspecified),x,x,x,x,-3.9,x
COc1ccc([C@@H]2CC=C(C(=O)O)[C@H](c3ccccc3F)N2S(=O)(=O)c2ccccc2C)cc1,4.2,11.3,7.4,14.4,4.8,x
CC(NC(=O)COC(=O)c1ccco1)c1ccccc1 (stereo unspecified),31.8*,3.3,1.4,-1.1,-4.8,25.9
